# Screening data as filed in PubChem.
# FAS TE block = inhibitors of human fatty acid synthase thioesterase domain | P49327 | recombinant FAS-TE, OMFH fluorogenic substrate, fluorescence endpoint | inhibition, % at 15 µM | 360,000 tested, 0.67% active;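 active = compounds whose normalised, plate-corrected inhibition of enzyme fluorescence in the single-dose primary screen is 50% or more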
# MT1-MMP act inh = blocks activation of human MT1-MMP; P50281; HT1080 RFP-PRO-GFP cells, GFP/RFP ratio fluorescence, overnight; percent of plate control window, DMSO zero; GFP/RFP ratio change, % at 20 µM; 360,000 tested, 0.061% active; AID 651647;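 active = GFP/RFP ratio change of at least 30% with cell ATP level not reduced by more than half and red fluorescence within 50% of control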
#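 Material – HT1080 RFP-PRO-GFP cells · Control set – DMSO wells and RFP-L50D-GFP cells · Incubation – overnight cell settling, then overnight compound exposure, 37 °C, 5% CO2 · Compound dosing – single-point 20 µM compound, 1% DMSO · Read-out – GFP/RFP fluorescence ratio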
# SKN-1 inh = inhibitors of C. elegans SKN-1 | C. elegans VP596 Pgst-4::GFP/RFP ratio, acrylamide-induced, 24 h | inhibition, % at 21.8 µM | 360,000 tested, 0.49% active | AID 624304;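 active = interference check ratio from 0.5 to 1.5 plus GFP to RFP signal ratio inhibition reaching or exceeding a fixed threshold, cut at about 30% in these data, passing the limit was not always enough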
# DAGLB inh = blocks human DAGLB lipase activity; Q8NCG7; HEK293T DAGLB membrane lysate, EnzChek fluorogenic substrate; inhibition, % at 5.17 µM; 340,000 tested, 0.059% active; in the data active = inhibition above about 34%
# Target sequence (Q8NCG7 whole entry, looked up): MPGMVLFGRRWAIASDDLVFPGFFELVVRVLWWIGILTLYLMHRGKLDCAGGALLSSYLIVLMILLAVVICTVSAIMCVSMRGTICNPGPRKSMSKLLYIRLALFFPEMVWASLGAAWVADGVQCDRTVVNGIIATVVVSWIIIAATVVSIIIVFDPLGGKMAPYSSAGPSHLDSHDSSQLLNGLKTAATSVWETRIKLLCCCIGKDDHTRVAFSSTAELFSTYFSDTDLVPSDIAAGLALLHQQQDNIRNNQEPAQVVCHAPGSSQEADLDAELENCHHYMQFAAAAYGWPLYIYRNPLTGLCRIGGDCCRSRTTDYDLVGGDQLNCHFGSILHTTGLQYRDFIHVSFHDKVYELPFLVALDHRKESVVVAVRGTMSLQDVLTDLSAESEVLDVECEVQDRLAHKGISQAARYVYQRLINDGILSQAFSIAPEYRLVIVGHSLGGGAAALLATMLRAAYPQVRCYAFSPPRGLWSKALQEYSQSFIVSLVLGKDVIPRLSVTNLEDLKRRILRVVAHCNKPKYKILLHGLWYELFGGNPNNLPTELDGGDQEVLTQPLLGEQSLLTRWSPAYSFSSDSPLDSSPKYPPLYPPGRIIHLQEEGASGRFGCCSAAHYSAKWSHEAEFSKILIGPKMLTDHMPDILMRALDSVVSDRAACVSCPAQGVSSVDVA
# hiPSC survival = enhancers of human iPSC single-cell survival; hiPSC single-cell survival, ATPlite luminescence; 100% = ROCK inhibitor wells, 0% = DMSO; survival enhancement, % at 20 µM; 360,000 tested, 0.044% active; in the data active = survival enhancement above about 18%;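 note: cells exposed to compounds for 16 hours before the ATP read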
# FAS-TE inh conf = FAS thioesterase (human) inhibition, confirmation; shares compounds with FAS TE block; recombinant FAS-TE, OMFH fluorogenic substrate, fluorescence; inhibition, % at 15 µM; 2,300 tested, 45% active;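 active = compounds inhibiting the enzyme by at least 50% at 15 µM in any one of the replicates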
# A number is an active result; n = inactive; x = no result given. An excerpt weighted towards active compounds, which were near 1.3% of everything screened.
SMILES,FAS TE block,MT1-MMP act inh,SKN-1 inh,DAGLB inh,hiPSC survival,FAS-TE inh conf
CN(CC(=O)Nc1ccccc1Cl)C(=O)COC(=O)c1cc([N+](=O)[O-])ccc1N1CCOCC1,n,n,n,n,n,x
O=[N+]([O-])c1cccc(-c2nnc(C34CC5CC(CC(C5)C3)C4)o2)c1,n,n,n,n,n,x
COc1ccc([N+](=O)[O-])cc1NC(=O)Cc1ccc(Cl)cc1,81,n,n,n,n,n
O=C(O)c1cccc(N/N=C(\N=Nc2ccccc2)c2ccccc2)c1,n,n,n,n,n,x
COC(=O)[C@@]12CCCCN1[C@H](c1ccc(-c3ccc4c(c3)OCO4)cc1)[C@H]1C(=O)N(C)C(=O)[C@H]12,79,n,n,n,n,n
O=S(=O)(c1ccc(Cl)cc1)N1CCN=C1SCc1cccc(Cl)c1,51,n,n,n,n,n
CN(Cc1c(C(=O)N/N=C/c2c(F)cccc2Cl)nnn1-c1nonc1N)C1CCCCC1,n,n,n,n,n,x
CN(Cc1ccccc1)C(=O)c1ccc2sc([C@H]3C[C@H](O)[C@@H](CO)O3)nc2c1,n,n,n,x,n,x
Cc1ccc(NC(=O)c2ccccc2)cc1,n,n,n,n,n,x
CC(CC(=O)c1ccccc1)=NCC(O)CN=C(C)CC(=O)c1ccccc1 (centres undefined),n,n,n,n,n,x
COc1cccc(CNC(=O)[C@@H]2CCCN2C(=O)[C@H]2CCCCN2C(=O)c2ccc(Cl)cc2)c1,n,n,n,x,n,x
Cc1ccc(S(=O)(=O)N2CCN(c3ccnc4cc(Cl)ccc34)CC2)cc1,64,n,n,n,n,n
O=C(NCc1cccnc1)C1Cc2c(-c3ccc(Cl)cc3)ccnc2O1 (centres undefined),n,n,n,x,n,x
O=[N+]([O-])c1c(NCCCO)cc(Sc2nc3ccccc3s2)c2nonc12,77,n,n,n,n,75
CC1CCN(CCCNC(=O)c2coc3nc4ccccc4nc23)CC1,n,n,n,n,n,x
CN1C[C@H](C(=O)NC2(C)OC3(O)[C@@H]4CCCN4C(=O)[C@H](Cc4ccccc4)N3C2=O)CC2c3cccc4[nH]cc(c34)C[C@H]21 (some centres undefined),59,n,n,n,n,73
CN(CCO)c1cccc2c1S(=O)(=O)N[C@@H](Cc1ccccc1)CO2,n,n,n,x,n,x
CC(=O)c1ccc(N(C(=O)c2ccco2)C(C(=O)NC2CCCC2)c2ccc(N3CCOCC3)cc2)cc1 (centres undefined),55,n,n,n,n,52
CC1CCCN(C(=O)c2ccc3c(c2NCCO)C(=O)c2ccccc2C3=O)C1 (centres undefined),n,n,n,n,n,x
Cc1ccc(C)c(Cn2c(C)nc3c(sc(=S)n3-c3ccccc3)c2=O)c1,n,n,n,n,n,x
COc1ccc(C=O)c(-c2c(-c3ccccc3OC)sc3ccccc23)c1,n,n,n,x,n,x
O=C1C(Cc2ccccc2)Nc2ncnc(N3CCN(c4ccccc4)CC3)c2N1Cc1ccc(Cl)cc1 (centres undefined),84,n,n,n,n,n
O=[N+]([O-])c1c(Nc2cccc(O)c2)cc(Cl)c2nonc12,78,n,n,n,n,50
O=C(/C=C/c1cc([N+](=O)[O-])ccc1OC(F)F)NCc1ccc(F)cc1,72,n,n,n,n,86
Cc1cc(C)c(C#N)c(N2CCN(Cc3ccc4c(c3)OCO4)CC2)n1,61,n,n,n,n,n
SMILES,FAS TE block,MT1-MMP act inh,SKN-1 inh,DAGLB inh,hiPSC survival,FAS-TE inh conf
O=S1(=O)N[C@@H](Cc2ccccc2)COc2cc(N3CCC[C@@H]3CO)ccc21,n,n,n,x,n,x
CC(C)NC(=O)C1(C)CN(S(C)(=O)=O)CC(=O)N1Cc1cccc(C(F)(F)F)c1 (centres undefined),x,n,n,x,x,x
COc1ccccc1NC1=C(Cl)C(=O)OC1OC(=O)c1ccco1 (centres undefined),n,n,n,n,n,x
O=C(NCCN1C(=O)S/C(=C\c2ccccc2)C1=O)C1CCN(S(=O)(=O)c2cccs2)CC1,53,n,n,n,n,58
COc1ccccc1-c1cnc(C(O)c2cccc(CN3CCCCC3)c2)[nH]1 (centres undefined),n,n,n,x,n,x
COC(=O)[C@@]12CCCCN1[C@H](c1ccc(-c3ccc(OC)cc3)cc1)[C@@H]1C(=O)N(C)C(=O)[C@@H]12,n,n,n,n,n,x
CN(C)S(=O)(=O)c1ccc(N2C(=O)CC2(/C=C/c2ccccc2)C(=O)NC2CCCC2)cc1 (centres undefined),60,n,n,n,n,n
O=C(c1ccc(F)cc1)N1CCN(c2ccccn2)CC1,n,n,n,n,n,x
Clc1ccc(CSc2ccc(-c3ccco3)nn2)cc1,n,n,n,n,n,x
CC(C)Cn1c(O)c(N=NC(=O)c2cccc(S(=O)(=O)N3CCCCC3)c2)c2ccccc21,58,n,n,n,n,n
CC(=O)/C=C1\OCc2ccccc21,x,n,n,x,x,x
COc1ccc([C@@H]2[C@@H]3C(=O)N(C(C)(C)C)C(=O)[C@@H]3[C@]3(Cc4ccc(Cl)cc4)C(=O)N(c4cccc(Br)c4)C(=O)N23)cc1,95,n,n,n,n,n
CCCCSc1nc2ccc(Nc3nc(N4CCOCC4)nc(N4CCOCC4)n3)cc2s1,86,n,n,n,n,n
O=C1CN(C(=O)c2cc([N+](=O)[O-])ccc2Cl)C(c2ccc(F)cc2)c2cc(F)ccc2N1 (centres undefined),75,n,n,n,n,n
O=C(Nc1cnn(C23CC4CC(CC(C4)C2)C3)c1)c1cnn2c(C(F)(F)F)cc(-c3ccco3)nc12,61,n,n,n,n,n
COc1ccc([C@@H]2CC(=O)[C@@H]3CN(S(=O)(=O)c4ccc(C)cc4)[C@H](c4ccccc4)C[C@@H]3N2S(=O)(=O)c2ccccc2)cc1,77,n,n,x,n,n
COc1ccc([N+](=O)[O-])cc1NC(=O)CSCc1ccccc1,62,n,n,n,n,n
CC(C)(C)c1ccc(OCCC(=O)OCC(=O)NC2CCCCC2)cc1,57,n,n,n,n,55
CCOC(=O)C1=CCN(S(=O)(=O)c2ccccc2F)C1c1ccc(Cl)c(Cl)c1 (centres undefined),n,n,n,x,n,x
